Columns and labels:
[1] = type: in vivo; settings: mice, intravenous, 0.02 mg/mouse as ICG, brains harvested after 48 h
How it was run: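 Mice received the test compound or free ICG alone by intravenous injection. Brains were harvested 48 h later and imaged for near-infrared ICG fluorescence, with instrument sensitivity set to 1,600–3,000 (fluorescence intensity a.u.).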

VIPR2 = settings: read-out: antagonist activity IC50; cited from earlier work

Compound	ICG fluorescence in the brain [1]	IC50 (VIPR2)
CC1(C)C(/C=C/C=C/C=C/C=C2\N(CCCCS(=O)(=O)O)c3ccc4ccccc4c3C2(C)C)=[N+](CCCCS(=O)(=O)[O-])c2ccc3ccccc3c21 [ICG, indocyanine green, reference compound]	but not in the brains	
CCCC[C@@H]1NC(=O)[C@H](CCC(=O)O)NC(=O)[C@H](C)NC(=O)[C@H](CC(C)C)NC(=O)[C@H](CCCC)NC(=O)[C@H](Cc2ccc(O)cc2)NC(=O)[C@H](CCCCN)NC(=O)[C@H](Cc2ccc(O)cc2)NC(=O)[C@H]([C@@H](C)O)NC(=O)[C@@H](NC(=O)[C@@H]2CCCN2C(=O)[C@@H](NC(=O)CNC(=O)CCOCCOCCOCCOCCn2nnc3c2-c2ccccc2CN(C(=O)CCNC(=O)CCOCCOCCOCCOCCOCCC(=O)NCCC(=O)N2Cc4ccccc4-c4c(nnn4CCNC(=O)CCCCCN4C(=CC=CC=CC=CC5=[N+](CCCCS(=O)(=O)[O-])c6ccc7ccccc7c6C5(C)C)C(C)(C)c5c4ccc4ccccc54)-c4ccccc42)c2ccccc2-3)[C@@H](C)O)CSSC[C@@H](C(=O)O)NC1=O [ICG-KS-487]	Fluorescence was clearly observed	
Ac-(CPPYLP[KYLC)D]LI-NH2 (bicyclic or more) [KS-133]		25 nM
